# Platelet DG rel: modulates dense granule release in human platelets | inhibition, %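 (compounds screened at 7.5 µM in platelet-rich plasma)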 | human platelet-rich plasma, SFLLRN dense granule ATP release, luminescence | AID 1663 | 300,000 tested, 0.22% active;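 active = mean replicate score, as percent of positive control, at or above 50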
# TRPC4 block: TRPC4 (mouse) channel inhibition; B-score at 10 µM; HEK293 TRPC4beta/mu-opioid, DAMGO-evoked Fluo4 calcium flux; active compounds read low; Q9QUQ5; 300,000 tested, 0.39% active; AID 2247;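 active = B-score over 3 SD under the library average, no early fluorescence shift, positive overall ratio signal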
# Target sequence (Q9QUQ5 whole entry, looked up): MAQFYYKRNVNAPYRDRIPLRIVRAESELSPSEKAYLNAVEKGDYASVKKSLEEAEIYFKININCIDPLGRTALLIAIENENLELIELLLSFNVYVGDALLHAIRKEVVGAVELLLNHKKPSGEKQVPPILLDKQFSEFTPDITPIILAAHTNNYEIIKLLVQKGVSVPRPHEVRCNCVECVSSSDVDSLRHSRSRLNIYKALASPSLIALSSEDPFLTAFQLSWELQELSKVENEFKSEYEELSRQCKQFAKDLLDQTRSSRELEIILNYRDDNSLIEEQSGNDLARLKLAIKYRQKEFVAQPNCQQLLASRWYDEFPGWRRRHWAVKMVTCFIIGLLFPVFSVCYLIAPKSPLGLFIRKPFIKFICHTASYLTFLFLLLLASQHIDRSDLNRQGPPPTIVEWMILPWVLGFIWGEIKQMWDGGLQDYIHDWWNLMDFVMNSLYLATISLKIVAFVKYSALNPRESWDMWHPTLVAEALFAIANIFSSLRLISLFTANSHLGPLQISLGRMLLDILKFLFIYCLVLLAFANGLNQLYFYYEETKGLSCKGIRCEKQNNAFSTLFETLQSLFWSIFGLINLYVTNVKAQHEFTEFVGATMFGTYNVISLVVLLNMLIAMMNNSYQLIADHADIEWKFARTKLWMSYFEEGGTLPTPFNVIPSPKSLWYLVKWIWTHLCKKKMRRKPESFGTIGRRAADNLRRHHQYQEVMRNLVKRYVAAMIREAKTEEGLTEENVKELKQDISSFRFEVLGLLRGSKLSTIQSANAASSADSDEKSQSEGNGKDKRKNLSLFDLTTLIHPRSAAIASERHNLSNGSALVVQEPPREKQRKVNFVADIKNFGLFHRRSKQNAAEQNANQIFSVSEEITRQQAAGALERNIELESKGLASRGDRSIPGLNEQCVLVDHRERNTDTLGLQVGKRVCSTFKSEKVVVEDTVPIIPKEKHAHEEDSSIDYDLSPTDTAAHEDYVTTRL
#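 Assay system: Stable TRPC4beta/mu-opioid receptor HEK293 cells | Reagent: DAMGO in two steps, submaximal then maximal | Compound dosing: Single concentration per test compound | Signal: Fluo4 Ca2+ flux fluorescence | Evaluation: Per-well B score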
# TRPC4 agonist: opens the mouse TRPC4 cation channel | B-score at 10 µM | HEK293 TRPC4beta/mu-opioid, Fluo4 calcium fluorescence; active compounds read high | 310,000 tested, 0.49% active | Q9QUQ5;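 active = B-score above 5 SD of library B-scores, and initial fluorescence ratio not above library mean plus 5 SD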;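 note: positive B-score marks a calcium rise read as TRPC4 activation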
#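 Test system: HEK293 cells stably co-expressing mouse TRPC4beta and mu-opioid receptor | Schedule: Fluo4 dye loading 45 min at room temperature, 110 s recording | Measured by: Kinetic Fluo4 calcium fluorescence, 5 s baseline at 1 Hz | Evaluation: B score of integrated ratio | Controls: Buffer (low) and maximal DAMGO (high)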
# TRPC4 PAM: allosteric potentiators of mouse TRPC4 channel | Q9QUQ5 | HEK293 TRPC4beta/mu-opioid, DAMGO EC20, Fluo-4 Ca2+ flux; active compounds read high | B-score at 10 µM | 310,000 tested, 0.42% active | AID 2227;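 active = B-score of calcium response area above 5 SD of library B-scores, with initial fluorescence ratio within 5 SD of library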;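 note: B-score of integrated fluorescence ratio over time as area under calcium response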
# TRPC6 activator: activates the mouse TRPC6 cation channel. HEK293-TRPC6 membrane potential dye fluorescence; active compounds read high. B-score at 10 µM. 310,000 tested, 0.13% active;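 active = B-score of the integrated fluorescence ratio above library mean plus 3 SD, and starting fluorescence ratio within library mean plus 5 SD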;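 note: higher score means more depolarization so channel activation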
# TRPC6 inhibitor: mouse TRPC6 channel inhibition. Q61143. HEK293-TRPC6, membrane potential dye, ACh-evoked depolarization; active compounds read low. B-score at 10 µM. 310,000 tested, 1.1% active;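 active = B-score under library mean minus 3 SD, initial fluorescence not abnormally high, positive integrated signal ratio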;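 note: B-score derived from integrated fluorescence ratio over the kinetic read; more negative B-score means stronger inhibition of depolarization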
# * hit, by the source's call; i = inactive. Compounds with a hit are over-represented: about 2.5% of the library has one in this group of screens.
SMILES,Platelet DG rel,TRPC4 block,TRPC4 agonist,TRPC4 PAM,TRPC6 activator,TRPC6 inhibitor
c1ccn2cc(C34CC5CC(CC(C5)C3)C4)nc2c1,-10.0,-7*,i,i,i,i
CCOc1ncccc1C(=O)OCC(=O)Nc1nnc(-c2ccccc2)o1,6.8,i,i,i,i,i
COc1cccc(/C=N/N=C(\N)c2nonc2N)c1O,14.3,i,i,i,i,i
COCc1cc(C)nc(Oc2ccccc2)c1C#N,1.0,i,i,i,i,i
O=C(CCc1nnc(-c2ccccc2)o1)NCC1CCN(C2CCCC2)CC1,0.2,i,i,i,i,i
COc1cc(CCCN2C(=S)NC[C@@H]2c2ccccc2)cc(OC)c1OC,-0.4,i,i,i,i,i
Cc1ccc(C)c(OCCCN2CCCC2)c1,2.4,i,i,11*,i,i
CCCCN(C)CCNC(=O)C(NC(=O)C1CCC(C)CC1)C(C)C (configuration not stated),-7.1,i,52*,i,i,i
CSc1nc(N2CCOCC2)c2c3c(sc2n1)CCCC3,0.1,-6*,i,i,i,i
CNC(=S)N1CCC(c2nc3ccccc3s2)CC1,7.2,i,i,i,i,i
Cc1ccc(C(=O)O/N=C(\N)c2ccccc2)c(Cl)c1,68.5*,i,i,i,i,i
CCCn1cnc2cc(NCc3ccc(Br)cc3)ccc21,-0.3,i,i,i,i,i
COc1ccc(NC(=O)c2cc(S(=O)(=O)N3CCOCC3)cn2C)c(OC)c1,59.2*,i,i,i,i,i
CN(Cc1ccccc1NCC(=O)Nc1ccccc1C#N)C1CCCCC1,-3.4,-6*,i,i,i,i
CC(=O)c1c(O)c(C)c(O)c2c1OC1=CC(=O)C(C(C)=O)C(=O)[C@@]12C (some centres not stated),0.8,-6*,90*,i,i,i
CCc1ccc(/C=C2/SC(=S)N(CCCC(=O)Nc3ccccc3C(=O)O)C2=O)cc1,-5.0,-6*,i,i,i,i
COc1ccc(CCN(C)CCC(=O)Nc2c(C)cc(C)cc2C)cc1OC,-2.7,i,111*,i,i,i
COc1ccc(Nc2ncnc3ccccc23)cc1,2.3,i,i,i,i,i
Cc1ccc(S(=O)(=O)N2CCCOC2CNC(=O)C(=O)NCc2ccncc2)cc1 (configuration not stated),-7.8,i,i,i,i,i
O=C(CCc1nnc2ccc(NCc3ccccc3)nn12)NC1CCCC1,17.3,i,i,i,i,i
Cc1ccc(C(=O)O/N=C(\N)c2ccccn2)c(Cl)c1,75.9*,i,i,i,i,i
Cc1csc(NC(=O)c2sc3nc(-c4cccs4)ccc3c2N)n1,8.3,i,47*,10*,i,i
Cn1c(=O)c2sccc2n2c(CCCC(=O)N3CCN(c4ccccn4)CC3)nnc12,-8.3,i,i,i,i,i
O=C(CC1C(=O)NCCN1Cc1cccc(Oc2ccccc2)c1)NCCc1ccccn1 (configuration not stated),2.9,i,115*,i,i,i
Cc1cccc(-n2ncc3c2CCCC3NC(=O)Cc2c(C)noc2C)c1C (configuration not stated),1.9,i,i,i,i,i
SMILES,Platelet DG rel,TRPC4 block,TRPC4 agonist,TRPC4 PAM,TRPC6 activator,TRPC6 inhibitor
CCCOc1ccc(Br)cc1/C=N/O,1.2,-6*,i,i,i,i
CCOc1ccc(NS(=O)(=O)c2ccc(NC(=S)NC(=O)CC(C)C)cc2)cc1,-8.9,i,i,22*,i,i
Cc1cccc(C)c1NC(=O)CCc1nnc2ccc(N3CCCC3)nn12,1.7,i,i,i,i,i
CNCCCOc1ccc(C)cc1Br,-4.7,i,i,14*,i,i
Cn1c(=O)n(CCCO)c(=O)c2c1nc1n2CCCN1Cc1ccccc1,13.7,-6*,i,i,i,i
N#Cc1c(-c2ccccc2)nc(SCC(=O)NC2CCCCC2)[nH]c1=O,-0.9,i,i,i,i,i
CC(=O)Nc1ccc(S(=O)(=O)n2cnc(C)c2)cc1,3.8,i,i,i,i,i
COc1cc(OC)c(NC(=O)c2cc(S(=O)(=O)N3CCOCC3)cn2C)cc1Cl,69.2*,i,i,i,i,i
Cc1ccc(-c2nc3c(c(=O)c4ccccc4n3C)c(=O)n2-c2ccc(F)cc2)cc1,-27.9,i,i,i,i,i
CCc1ccc(C(=O)COC(=O)CNC(=O)c2ccco2)cc1,51.1*,i,i,i,i,i
Clc1ccc(-c2cc(COc3ccccc3)on2)cc1,-7.1,i,i,i,i,i
CO/N=C/c1ccc(OC)c(Oc2nc(OC)cc(OC)n2)c1,-0.8,i,i,i,i,i
N=c1oc2ccc(Cl)cc2cc1C(=O)NC1CCCCCC1,-7.8,i,i,18*,i,i
CCCC(C)NC(=O)CN1C(=O)c2cccc3cccc1c23 (configuration not stated),-8.2,i,i,i,i,i
Cc1nc(NCc2ccccn2)c2ccccc2n1,3.2,i,i,i,i,i
Oc1c(Cl)cc(Cl)cc1CNn1cnnc1,-0.5,i,i,i,i,i
CN1c2cccc3cccc(c23)N(C)C1(C)C,-19.4,i,i,i,i,i
Cc1onc(-c2ccccc2Cl)c1C(=O)Nc1ccc(S(=O)(=O)N2CCCC2)cc1,19.5,i,i,10*,i,i
CCn1cnc2c(oc3ccccc32)c1=O,3.7,i,i,i,i,i
CC(=O)Nc1cccc(C(=O)NCC2(N3CCCCC3)CCCCC2)c1,6.8,-6*,i,i,i,i
